Data as given in ChEMBL document CHEMBL3580629, “Diterpenoids and Triterpenoids from the Resin of Bursera microphylla and Their Cytotoxic Activity” (J Nat Prod, 2015).

Key:
Type in all cases: functional, cell-based
[1] = Cytotoxic activity against mouse M12.C3.F6 cells assessed as reduction in cell viability incubated for 48 hrs by MTT assay
Outline: (§1)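 Cells seeded at 1 × 10^4 per well and left 24 h at 37 °C, 5% CO2 to attach, then given test substances at 200 to 0.05 μM for 48 h. Substances were dissolved in DMSO and diluted in medium (0.06–2.0% DMSO in cultures). MTT (5 mg/mL stock) was added for the final 4 h, and formazan was dissolved in acidic isopropanol. Absorbance was read at 570/650 nm against vehicle (100%). IC50 came from nonlinear regression of log-normalized data, six doses in triplicate, at least three experiments.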

[2] = tested on: HeLa; assay: Cytotoxic activity against human HeLa cells assessed as reduction in cell viability incubated for 48 hrs by MTT assay; outline: as §1
[3] = tested on: RAW264.7; assay: Cytotoxic activity against mouse RAW264.7 cells assessed as reduction in cell viability incubated for 48 hrs by MTT assay; outline: as §1
[4] = tested on: A549; assay: Cytotoxic activity against human A549 cells assessed as reduction in cell viability incubated for 48 hrs by MTT assay; outline: as §1
[5] = tested on: PC-3; assay: Cytotoxic activity against human PC3 cells assessed as reduction in cell viability incubated for 48 hrs by MTT assay; outline: as §1
[6] = Mus musculus, RAW264.7, 48 h, read-out: IC50

| Compound | IC50 [1] | IC50 [2] | IC50 ([3]; raw264.7) | IC50 [4] | IC50 ([5]; pc-3) | IC50 [3, 6] [nM] | IC50 ([1]; Mus musculus, 48 h, read-out: IC50) [nM] | IC50 ([5]; Homo sapiens, PC-3, 48 h, read-out: IC50) [nM] |
| --- | --- | --- | --- | --- | --- | --- | --- | --- |
| CC(C)=CCC/C(C)=C/C/C=C(\C)[C@H]1CCC2[C@@]3(C)CCC(=O)C(C)(C)C3CC[C@]21C (stereo partly specified) | Not Active | Not Active | Not Active | Not Active | Not Active | – | – | – |
| CC(C)=CCC/C(C)=C/C/C=C(\C)[C@H]1CCC2[C@@]3(C)CC[C@H](O)C(C)(C)C3CC[C@]21C (stereo partly specified) | Not Active | Not Active | Not Active | Not Active | Not Active | – | – | – |
| CC(=O)OC[C@H](Cc1ccc2c(c1)OCO2)[C@H](COC(C)=O)Cc1ccc2c(c1)OCO2 | – | – | – | – | – | 9800 | – | – |
| COc1cc(C[C@@H]2COC[C@H]2Cc2ccc3c(c2)OCO3)cc(OC)c1OC | – | – | – | – | – | 400 | – | – |
| COc1cc(C[C@@H](COC(C)=O)[C@H](COC(C)=O)Cc2ccc3c(c2)OCO3)cc(OC)c1OC | – | – | – | – | – | 200 | 2500 | – |
| CC(=O)O[C@@]1(C(C)C)C/C=C(\C)CC[C@@H]2O[C@@]2(C)CC/C=C(\C)CC1 (relative stereo) | Not Active | Not Active | Not Active | Not Active | Not Active | – | – | – |
| COc1cccc2c1C(=O)c1c(O)c3c(c(O)c1C2=O)C[C@@](O)(C(=O)CO)C[C@@H]3O[C@H]1C[C@H](N)[C@H](O)[C@H](C)O1 [DOXORUBICIN] | – | – | – | – | – | 630 | – | 3180 |
